Measurements as given in ChEMBL document CHEMBL1143781, “Synthesis, in vitro antibacterial and antifungal evaluations of 2-amino-4-(1-naphthyl)-6-arylpyrimidines” (2007).
In brackets after ≈: the same amount, converted by molar mass.

Assays:
Assay type in all cases: functional
Klebsiella pneumoniae = assay: Antibacterial activity against Klebsiella pneumoniae after 24 hrs by micro-broth dilution technique
In short: (§1)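 Mueller-Hinton broth microdilution. Test compounds were serially diluted two-fold in DMSO. The inoculum was grown in broth overnight at 37 °C, then diluted to a final 10⁵ cfu/ml in the tray. Trays were covered and incubated at 37 °C for about 24 h. MIC was the lowest concentration inhibiting visible growth.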

Escherichia coli = assay: Antibacterial activity against Escherichia coli after 24 hrs by micro-broth dilution technique; in short: as §1
Pseudomonas aeruginosa = assay: Antibacterial activity against Pseudomonas aeruginosa after 24 hrs by micro-broth dilution technique; in short: as §1
Trichophyton tonsurans = assay: Antifungal activity against Trichophyton tonsurans after 7 days; conditions: 168 h
In short: (§2)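 Fungal strains were taken from Sabouraud medium into nutrient broth and grown 3–5 days at 25 °C. They were vortexed 4–5 min with sterile beads, and the suspensions were adjusted to absorbance 0.5 at 500 nm. Eight serial dilutions were made in microplates, and all wells except the positive control received standardized inoculum. MIC was the lowest concentration giving no visible growth.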

Staphylococcus aureus = assay: Antibacterial activity against Staphylococcus aureus after 24 hrs by micro-broth dilution technique; in short: as §1
Microsporum = assay: Antifungal activity against Microsporum gypseum after 7 days; conditions: 168 h; in short: as §2

SMILES | MIC (Klebsiella pneumoniae) [µg/mL] | MIC (Escherichia coli) [µg/mL] | MIC (Pseudomonas aeruginosa) [µg/mL] | MIC (Trichophyton tonsurans) [µg/mL] | MIC (Staphylococcus aureus) [µg/mL] | MIC (Microsporum) [µg/mL]
Nc1nc(-c2ccccc2Cl)cc(-c2cccc3ccccc23)n1 | 5.38 (≈ 16.2 µM) | > 60 | 6.4 (≈ 19.3 µM) | 25 (≈ 75.3 µM) | 40 (≈ 121 µM) | 25 (≈ 75.3 µM)
COc1ccccc1-c1cc(-c2cccc3ccccc23)nc(N)n1 | 8.22 (≈ 25.1 µM) | 36 (≈ 110 µM) | 9.18 (≈ 28 µM) | 25 (≈ 76.4 µM) | > 60 | 25 (≈ 76.4 µM)
Nc1nc(-c2ccc(Cl)cc2)cc(-c2cccc3ccccc23)n1 | 19.8 (≈ 59.7 µM) | 13.5 (≈ 40.7 µM) | 21.9 (≈ 66 µM) | 2.8 (≈ 8.44 µM) | 12.3 (≈ 37.1 µM) | 5.55 (≈ 16.7 µM)
CC1(C)S[C@@H]2[C@H](NC(=O)[C@H](N)c3ccccc3)C(=O)N2[C@H]1C(=O)O [AMPICILLIN] | 1.8 (≈ 5.15 µM) | 1.65 (≈ 4.72 µM) | 1.8 (≈ 5.15 µM) | – | 1 (≈ 2.86 µM) | –
Clc1ccc(COC(Cn2ccnc2)c2ccc(Cl)cc2Cl)c(Cl)c1 (stereo not given) [MICONAZOLE] | – | – | – | 0.2 (≈ 0.481 µM) | – | 0.2 (≈ 0.481 µM)

The remaining compounds from weak to strong by MIC (Trichophyton tonsurans), led by results:

MIC (Klebsiella pneumoniae) [µg/mL] | MIC (Escherichia coli) [µg/mL] | MIC (Pseudomonas aeruginosa) [µg/mL] | MIC (Trichophyton tonsurans) [µg/mL] | MIC (Staphylococcus aureus) [µg/mL] | MIC (Microsporum) [µg/mL] | SMILES
14.3 (≈ 41.7 µM) | 19.5 (≈ 57 µM) | 18.2 (≈ 53.2 µM) | 25 (≈ 73 µM) | 29.1 (≈ 85 µM) | 25 (≈ 73 µM) | Nc1nc(-c2cccc([N+](=O)[O-])c2)cc(-c2cccc3ccccc23)n1
15.3 (≈ 44.8 µM) | 16.6 (≈ 48.6 µM) | 11.9 (≈ 34.8 µM) | 25 (≈ 73 µM) | 25.6 (≈ 74.9 µM) | 25 (≈ 73 µM) | Nc1nc(-c2ccc([N+](=O)[O-])cc2)cc(-c2cccc3ccccc23)n1
5.5 (≈ 18.5 µM) | 42 (≈ 141 µM) | 6.59 (≈ 22.2 µM) | 25 (≈ 84.1 µM) | > 60 | 25 (≈ 84.1 µM) | Nc1nc(-c2ccccc2)cc(-c2cccc3ccccc23)n1
6.38 (≈ 19.2 µM) | 41 (≈ 124 µM) | 7.42 (≈ 22.4 µM) | 25 (≈ 75.3 µM) | 39 (≈ 118 µM) | 25 (≈ 75.3 µM) | Nc1nc(-c2cccc(Cl)c2)cc(-c2cccc3ccccc23)n1
9.31 (≈ 28.4 µM) | > 60 | 10.2 (≈ 31.2 µM) | 25 (≈ 76.4 µM) | > 60 | 25 (≈ 76.4 µM) | COc1ccc(-c2cc(-c3cccc4ccccc34)nc(N)n2)cc1
2.55 (≈ 8.09 µM) | 8.1 (≈ 25.7 µM) | 5.45 (≈ 17.3 µM) | 2.2 (≈ 6.98 µM) | 7.3 (≈ 23.1 µM) | 5.9 (≈ 18.7 µM) | Nc1nc(-c2ccc(F)cc2)cc(-c2cccc3ccccc23)n1
